From ChEMBL document CHEMBL4052615, “Discovery of 4-amino-3-arylsulfoquinolines, a novel non-acetylenic chemotype of metabotropic glutamate 5 (mGlu5) receptor negative allosteric modulators” (Eur J Med Chem, 2017)

Biological target: Metabotropic glutamate receptor 5 (Homo sapiens, UniProt P41594)
Assay: Displacement of [3H]M-MPEP from mGluR5 (unknown origin) at 1 uM measured after 60 mins relative to control
In short: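 Rat cerebrocortical membranes or membranes from A18 cells expressing human mGlu5a, incubated with [³H]M-MPEP and test compound at 1 µM in 50 mM Tris pH 7.6 with 2 mM MgCl₂ and 2 mM CaCl₂, 60 min at 25°C. Non-specific binding was taken with […]. Result is % displacement, run in duplicate or triplicate.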

Sequence of Metabotropic glutamate receptor 5 (P41594 21-1212 limits assumed): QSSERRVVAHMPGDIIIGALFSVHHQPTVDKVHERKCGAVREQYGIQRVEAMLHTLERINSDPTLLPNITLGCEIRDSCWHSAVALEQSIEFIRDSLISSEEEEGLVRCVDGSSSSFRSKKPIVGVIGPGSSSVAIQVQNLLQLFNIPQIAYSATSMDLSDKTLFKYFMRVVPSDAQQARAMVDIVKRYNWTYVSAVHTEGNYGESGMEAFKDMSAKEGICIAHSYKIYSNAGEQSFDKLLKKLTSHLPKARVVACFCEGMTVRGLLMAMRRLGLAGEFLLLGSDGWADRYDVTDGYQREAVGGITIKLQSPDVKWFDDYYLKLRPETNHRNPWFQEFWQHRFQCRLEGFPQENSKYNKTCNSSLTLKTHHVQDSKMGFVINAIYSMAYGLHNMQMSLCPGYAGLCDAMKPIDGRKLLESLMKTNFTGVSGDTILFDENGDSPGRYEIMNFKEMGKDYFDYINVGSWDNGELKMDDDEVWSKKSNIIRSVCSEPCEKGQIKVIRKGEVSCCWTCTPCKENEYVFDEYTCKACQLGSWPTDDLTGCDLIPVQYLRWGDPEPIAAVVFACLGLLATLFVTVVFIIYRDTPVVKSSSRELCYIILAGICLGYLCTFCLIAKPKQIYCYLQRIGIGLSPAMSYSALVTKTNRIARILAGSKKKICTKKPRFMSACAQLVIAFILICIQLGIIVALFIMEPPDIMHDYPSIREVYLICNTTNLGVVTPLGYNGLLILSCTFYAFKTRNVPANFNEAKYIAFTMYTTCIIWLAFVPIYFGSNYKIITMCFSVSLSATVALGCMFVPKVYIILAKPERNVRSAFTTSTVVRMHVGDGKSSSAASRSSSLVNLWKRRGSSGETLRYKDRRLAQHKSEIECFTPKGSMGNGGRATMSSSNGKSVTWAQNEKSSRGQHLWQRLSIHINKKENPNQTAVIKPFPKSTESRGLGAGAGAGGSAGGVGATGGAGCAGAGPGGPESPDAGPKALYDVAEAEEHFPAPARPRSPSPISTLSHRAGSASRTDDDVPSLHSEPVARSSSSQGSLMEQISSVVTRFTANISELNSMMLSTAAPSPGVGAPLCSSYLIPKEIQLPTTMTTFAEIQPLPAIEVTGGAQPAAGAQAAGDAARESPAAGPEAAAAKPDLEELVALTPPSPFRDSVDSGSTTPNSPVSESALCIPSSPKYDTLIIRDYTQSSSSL

inhibition [%] | Structure (SMILES)
88 | Cc1ccc(S(=O)(=O)c2cnc3cc(F)ccc3c2N2CCC(C)CC2)cc1
85 | O=S(=O)(c1cc(Cl)cc(Cl)c1)c1cnc2cc(Cl)ccc2c1N1CCOCC1
74.5 to 75 | CC1CCN(c2c(S(=O)(=O)c3ccc(F)cc3)cnc3cc(F)ccc23)CC1
85 | COc1ccc2ncc(S(=O)(=O)c3ccc(C)c(Cl)c3)c(N3CCC(C)CC3)c2c1
62 | COc1ccc(S(=O)(=O)c2cnc3cc(Cl)ccc3c2N2CCOCC2)cc1Cl
90 | CC1CCN(c2c(S(=O)(=O)c3cccc(C#N)c3)cnc3ccc(Cl)cc23)CC1
94 | Cc1ccc(S(=O)(=O)c2cnc3cc(Cl)ccc3c2N2CCC(C)CC2)cc1
52 | O=S(=O)(c1ccc(Cl)cc1)c1cnc2c(F)cccc2c1N1CCOCC1
33 | COc1ccc(S(=O)(=O)c2cnc3c(F)cccc3c2N2CCOCC2)cc1
29 | O=S(=O)(c1ccc(F)cc1)c1cnc2cc(F)ccc2c1N1CCOCC1
46 | COc1ccc(S(=O)(=O)c2cnc3ccc(Cl)cc3c2N2CCC(C)CC2)cc1Cl
57 | O=S(=O)(c1ccc(F)c(F)c1)c1cnc2c(F)cccc2c1N1CCOCC1
80 | Cc1cc(C)cc(S(=O)(=O)c2cnc3ccc(C)cc3c2N2CCC(C)CC2)c1
83 | COc1ccc(S(=O)(=O)c2cnc3cc(F)ccc3c2N2CCC(C)CC2)cc1OC
91 | Cc1ccc(S(=O)(=O)c2cnc3ccc(F)cc3c2N2CCC(C)CC2)cc1
58 | Cc1ccc2ncc(S(=O)(=O)c3cccc(C#N)c3)c(N3CCOCC3)c2c1
72 | COc1cccc(S(=O)(=O)c2cnc3cc(F)ccc3c2N2CCOCC2)c1
91 | Cc1ccc2ncc(S(=O)(=O)c3cccc(Cl)c3)c(N3CCC(C)CC3)c2c1
93 | CC1CCN(c2c(S(=O)(=O)c3cc(F)cc(F)c3)cnc3ccc(Cl)cc23)CC1
92 | CC1CCN(c2c(S(=O)(=O)c3cccc(Cl)c3)cnc3ccc(Cl)cc23)CC1
91 | Cc1ccc2ncc(S(=O)(=O)c3ccc(C)c(Cl)c3)c(N3CCC(C)CC3)c2c1
55 | Cc1ccc2ncc(S(=O)(=O)c3ccc(C#N)cc3)c(N3CCC(C)CC3)c2c1
1.7 | CCN1CCN(c2c(S(=O)(=O)c3ccccc3)cnc3ccccc23)CC1
84 | Cc1ccc(S(=O)(=O)c2cnc3cc(F)ccc3c2N2CCOCC2)cc1Cl
73 | COc1ccc2ncc(S(=O)(=O)c3ccc(C)c(F)c3)c(N3CCC(C)CC3)c2c1

inhibition [%] | Structure (SMILES)
80.9 | N#Cc1cccc(S(=O)(=O)c2cnc3cc(F)ccc3c2N2CCSCC2)c1
55 | O=S(=O)(c1ccc(Cl)cc1)c1cnc2cc(Cl)ccc2c1N1CCOCC1
20 | COc1ccc2ncc(S(=O)(=O)c3cccc(C#N)c3)c(N3CCOCC3)c2c1
83 | O=S(=O)(c1ccc(F)c(Cl)c1)c1cnc2c(F)cccc2c1N1CCOCC1
-2 | COc1ccc(S(=O)(=O)c2cnc3ccc(Cl)cc3c2N2CCOCC2)cc1OC
23 | Cc1ccc(S(=O)(=O)c2cnc3c(F)cccc3c2N2CCOCC2)cc1
7.1 | O=S(=O)(c1ccccc1)c1cnc2ccccc2c1N1CCCC1
90 | Cc1ccc(S(=O)(=O)c2cnc3cc(F)ccc3c2N2CCC(C)CC2)cc1C
2 | O=S(=O)(c1ccc(F)cc1)c1cnc2ccc(F)cc2c1N1CCOCC1
78.4 | O=S(=O)(c1cc(F)cc(F)c1)c1cnc2cc(F)ccc2c1N1CCSCC1
12 | Cc1ccc(S(=O)(=O)c2cnc3cc(Cl)ccc3c2N2CCOCC2)cc1
33 | Cc1ccc2ncc(S(=O)(=O)c3ccc(C)c(F)c3)c(N3CCOCC3)c2c1
75 | Cc1ccc2ncc(S(=O)(=O)c3ccc(C)c(Cl)c3)c(N3CCOCC3)c2c1
81 | Cc1ccc(S(=O)(=O)c2cnc3ccc(Cl)cc3c2N2CCC(C)CC2)cc1Cl
70 | COc1cccc(S(=O)(=O)c2cnc3cc(Cl)ccc3c2N2CCOCC2)c1
86 | O=S(=O)(c1ccc(Cl)c(Cl)c1)c1cnc2cc(Cl)ccc2c1N1CCOCC1
6 | O=S(=O)(c1ccc(F)cc1)c1cnc2ccc(Cl)cc2c1N1CCOCC1
58 | CC1CCN(c2c(S(=O)(=O)c3cccc(F)c3)cnc3ccc(Cl)cc23)CC1
0 | O=S(=O)(c1cccc(F)c1)c1cnc2ccc(F)cc2c1N1CCOCC1
-3 | COc1ccc2ncc(S(=O)(=O)c3cccc(Cl)c3)c(N3CCC(C)CC3)c2c1
13 | CC1CCN(c2c(S(=O)(=O)c3ccccc3)cnc3c(F)cccc23)CC1
4 | O=S(=O)(c1ccccc1)c1cnc2cc(F)ccc2c1N1CCOCC1
54 | COc1ccc(S(=O)(=O)c2cnc3ccc(F)cc3c2N2CCC(C)CC2)cc1OC
64 | COc1ccc2ncc(S(=O)(=O)c3ccccc3)c(N3CCC(C)CC3)c2c1
90 | COc1cccc(S(=O)(=O)c2cnc3ccc(F)cc3c2N2CCC(C)CC2)c1

inhibition [%] | Structure (SMILES)
93 | COc1ccc(S(=O)(=O)c2cnc3ccc(C)cc3c2N2CCC(C)CC2)cc1Cl
53 | Cc1ccc(S(=O)(=O)c2cnc3ccc(Cl)cc3c2N2CCOCC2)cc1Cl
90 | COc1cccc(S(=O)(=O)c2cnc3cc(F)ccc3c2N2CCC(C)CC2)c1
23 | Cc1ccc(S(=O)(=O)c2cnc3ccc(Cl)cc3c2N2CCOCC2)cc1F
77 to 77.2 | CC1CCN(c2c(S(=O)(=O)c3cc(F)cc(F)c3)cnc3cc(F)ccc23)CC1
26 | CC1CCN(c2c(S(=O)(=O)c3ccc(F)cc3)cnc3c(F)cccc23)CC1
91 | COc1ccc2ncc(S(=O)(=O)c3ccc(Cl)cc3)c(N3CCC(C)CC3)c2c1
73 | Cc1ccc(S(=O)(=O)c2cnc3c(F)cccc3c2N2CCOCC2)cc1F
68 | COc1ccc2ncc(S(=O)(=O)c3cccc(F)c3)c(N3CCC(C)CC3)c2c1
49 | O=S(=O)(c1ccc(F)c(F)c1)c1cnc2cc(Cl)ccc2c1N1CCOCC1
30 | COc1ccc2ncc(S(=O)(=O)c3cc(F)cc(F)c3)c(N3CCC(C)CC3)c2c1
87 | COc1cccc(S(=O)(=O)c2cnc3ccc(Cl)cc3c2N2CCC(C)CC2)c1
67 | O=S(=O)(c1cc(F)cc(F)c1)c1cnc2cc(Cl)ccc2c1N1CCOCC1
82 | CC1CCN(c2c(S(=O)(=O)c3cc(Cl)cc(Cl)c3)cnc3c(F)cccc23)CC1
76 | Cc1ccc2ncc(S(=O)(=O)c3ccc(Cl)c(Cl)c3)c(N3CCOCC3)c2c1
48 | Cc1ccc2ncc(S(=O)(=O)c3ccc(C#N)cc3)c(N3CCOCC3)c2c1
2 | O=S(=O)(c1ccc(F)c(F)c1)c1cnc2ccc(Cl)cc2c1N1CCOCC1
93 | Cc1ccc(S(=O)(=O)c2cnc3cc(F)ccc3c2N2CCC(C)CC2)cc1Cl
86 | Cc1ccc(S(=O)(=O)c2cnc3ccc(F)cc3c2N2CCC(C)CC2)cc1F
93 | COc1ccc(S(=O)(=O)c2cnc3cc(Cl)ccc3c2N2CCC(C)CC2)cc1OC
59 | CC1CCN(c2c(S(=O)(=O)c3ccccc3)cnc3ccc(Cl)cc23)CC1
93 | CC1CCN(c2c(S(=O)(=O)c3cc(Cl)cc(Cl)c3)cnc3cc(Cl)ccc23)CC1
93 | Cc1ccc(S(=O)(=O)c2cnc3c(F)cccc3c2N2CCC(C)CC2)cc1
28 | Cc1ccc(S(=O)(=O)c2cnc3ccc(F)cc3c2N2CCOCC2)cc1F
62.7 | O=S(=O)(c1ccc(F)cc1)c1cnc2cc(F)ccc2c1N1CCSCC1

inhibition [%] | Structure (SMILES)
13.5 | O=S(=O)(c1ccccc1)c1cnc2ccccc2c1N1CCN(c2ccccc2)CC1
7.7 | CN1CCN(c2c(S(=O)(=O)c3ccccc3)cnc3ccccc23)CC1
14 | O=S(=O)(c1cc(Cl)cc(Cl)c1)c1cnc2ccc(Cl)cc2c1N1CCOCC1
88 | CC1CCN(c2c(S(=O)(=O)c3cc(Cl)cc(Cl)c3)cnc3ccc(Cl)cc23)CC1
41 | COc1ccc(S(=O)(=O)c2cnc3cc(Cl)ccc3c2N2CCOCC2)cc1
28 | COc1cccc(S(=O)(=O)c2cnc3ccc(Cl)cc3c2N2CCOCC2)c1
82 | CC1CCN(c2c(S(=O)(=O)c3ccc(F)c(F)c3)cnc3ccc(F)cc23)CC1
77 | O=S(=O)(c1cc(Cl)cc(Cl)c1)c1cnc2c(F)cccc2c1N1CCOCC1
75 | CC1CCN(c2c(S(=O)(=O)c3ccc(C#N)cc3)cnc3ccc(F)cc23)CC1
2 | N#Cc1ccc(S(=O)(=O)c2cnc3cc(Cl)ccc3c2N2CCOCC2)cc1
92 | CC1CCN(c2c(S(=O)(=O)c3cccc(Cl)c3)cnc3ccc(F)cc23)CC1
47 | Cc1cc(C)cc(S(=O)(=O)c2cnc3ccc(C)cc3c2N2CCOCC2)c1
14 | O=S(=O)(c1ccc(F)cc1)c1cnc2cc(Cl)ccc2c1N1CCOCC1
3.6 | O=S(=O)(c1ccccc1)c1cnc2ccccc2c1Nc1ccccc1
39 | O=S(=O)(c1ccc(F)c(Cl)c1)c1cnc2ccc(Cl)cc2c1N1CCOCC1
94 | CC1CCN(c2c(S(=O)(=O)c3ccc(F)c(Cl)c3)cnc3cc(F)ccc23)CC1
83 | CC1CCN(c2c(S(=O)(=O)c3ccc(C#N)cc3)cnc3cc(F)ccc23)CC1
94 | CC1CCN(c2c(S(=O)(=O)c3ccc(Cl)c(Cl)c3)cnc3cc(F)ccc23)CC1
23 | O=S(=O)(c1cccc(F)c1)c1cnc2c(F)cccc2c1N1CCOCC1
82 | COc1ccc(S(=O)(=O)c2cnc3ccc(F)cc3c2N2CCC(C)CC2)cc1Cl
33 | COc1ccc(S(=O)(=O)c2cnc3ccc(Cl)cc3c2N2CCOCC2)cc1Cl
18 | O=S(=O)(c1ccccc1)c1cnc2ccc(Cl)cc2c1N1CCOCC1
90 | COc1ccc2ncc(S(=O)(=O)c3cccc(C#N)c3)c(N3CCC(C)CC3)c2c1
53 | COc1ccc(S(=O)(=O)c2cnc3cc(F)ccc3c2N2CCOCC2)cc1Cl
